Experimental data from ChEMBL document CHEMBL1140381, “Design and studies of novel 5-substituted alkynylpyrimidine nucleosides as potent inhibitors of mycobacteria” (2005).
In brackets after ≈: the same amount, converted by molar mass.

Assays:
Format in all cases: functional
[1] = tested on: Mycobacterium tuberculosis variant bovis; assay: Inhibition of growth of Mycobacterium bovis was determined using microplate alamar blue assay at 10 ug/mL concentration with compound dissolved in DMSO
Procedure, shortened: (§1)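 MABA in 7H9GC medium; M. bovis BCG or M. avium ATCC 25291 frozen inocula at 2.5 × 10⁵ CFU/mL final, 100× DMSO stocks diluted into medium. Incubated 6 days, then alamar blue plus 20% Tween-80 added once bacteria-only wells turned pink, read 24 h later by fluorescence. % inhibition = […]. Triplicate wells, three experiments, mean reported.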

[2] = tested on: Mycobacterium tuberculosis variant bovis; assay: Inhibition of growth of Mycobacterium bovis was determined using microplate alamar blue assay at 1 ug/mL concentration with compound dissolved in DMSO; procedure, shortened: as §1
[3] = tested on: Mycobacterium tuberculosis variant bovis; assay: Inhibition of growth of Mycobacterium bovis was determined using microplate alamar blue assay at 100 ug/mL concentration with compound dissolved in DMSO; procedure, shortened: as §1
[4] = tested on: Mycobacterium tuberculosis variant bovis; assay: Inhibition of growth of Mycobacterium bovis was determined using microplate alamar blue assay at 50 ug/mL concentration with compound dissolved in DMSO; procedure, shortened: as §1
[5] = tested on: Mycobacterium tuberculosis variant bovis; assay: Minimum inhibitory concentration against Mycobacterium bovis
Procedure, shortened: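 Alamar blue microplate assay in 7H9GC. BCG or M. avium ATCC 25291 at 2.5 × 10⁵ CFU/mL final, exposed to compound at 100, 50, 10 and 1 µg/mL in triplicate. Reagent added after 6+ days once growth controls turned pink, read after 24 h visually and by fluorescence. MIC₉₀ taken as the lowest concentration giving ~90% growth inhibition.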

[6] = tested on: Mycobacterium tuberculosis variant bovis; assay: Inhibition of growth of Mycobacterium bovis was determined using microplate alamar blue assay at 0.5-1 ug/mL concentration with compound dissolved in DMSO

| Compound | inhibition at 10 µg/mL [1] [%] | inhibition at 1 µg/mL [2] [%] | inhibition at 100 µg/mL [3] [%] | inhibition at 50 µg/mL [4] [%] | MIC90 [5] [µg/mL] | Inhibition [6] [%] |
| --- | --- | --- | --- | --- | --- | --- |
| CCCCCCCCCCCCC#Cc1cn([C@H]2C[C@H](O)[C@@H](CO)O2)c(=O)[nH]c1=O | 90 | 33 | 90 | 90 | 10 (≈ 23.8 µM) |  |
| CCCCCC#Cc1cn([C@H]2C[C@H](O)[C@@H](CO)O2)c(=O)[nH]c1=O |  |  | 60 | 60 |  |  |
| CCCCCCCCCCC#Cc1cn([C@H]2C[C@H](O)[C@@H](CO)O2)c(=O)[nH]c1=O | 70 | 25 | 90 | 90 | 50 (≈ 127 µM) |  |
| CCCCCCCCC#Cc1cn([C@H]2C[C@H](O)[C@@H](CO)O2)c(=O)[nH]c1=O | 0 |  | 90 | 50 | 100 (≈ 274 µM) |  |
| CCCCCCCCC#Cc1cn([C@H]2C[C@H](O)[C@@H](CO)O2)c(=O)nc1N | 10 |  | 90 | 90 | 50 (≈ 138 µM) |  |
| CO[C@H]1/C=C/O[C@@]2(C)Oc3c(C)c(O)c4c(O)c(c(/C=N/N5CCN(C)CC5)c(O)c4c3C2=O)NC(=O)/C(C)=C\C=C\[C@H](C)[C@H](O)[C@@H](C)[C@@H](O)[C@@H](C)[C@H](OC(C)=O)[C@@H]1C [RIFAMPIN] |  |  |  |  | 1 (≈ 1.22 µM) | 100 |
| CCCCCCCCCCC#Cc1cn([C@H]2C[C@H](O)[C@@H](CO)O2)c(=O)nc1N | 90 | 25 | 90 | 90 | 10 (≈ 25.5 µM) |  |
